Reference: ChEMBL document CHEMBL1145384, “Novel C-6 fluorinated acyclic side chain pyrimidine derivatives: synthesis, (1)H and (13)C NMR conformational studies, and antiviral and cytostatic evaluations” (J Med Chem, 2007)

Legend:
[1] = system: Mammalian orthoreovirus 1; assay: Antiviral activity against reovirus1 virus in Vero cells assessed as reduction of virus plaque formation after 7 days; format: functional, organism-based; settings: Mammalian orthoreovirus 1, Vero, 168 h
Human alphaherpesvirus 3 [2] = assay: Antiviral activity against thymidine kinase deficient Varicella-Zoster virus 07/1 assessed as reduction of plaque formation; format: functional, organism-based; settings: Human alphaherpesvirus 3, 07/1
How it was run: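 Plaque reduction assay in HEL cells against TK+ (OKA) and TK- (07/1) VZV strains; virus input 100 PFU; EC50 as concentration giving 50% plaque reduction.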

HeLa = assay: Growth inhibition of HeLa cells after 72 hrs by MTT assay; format: functional, cell-based; settings: Homo sapiens
How it was run: (§1)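 Tumor lines grown as monolayers in DMEM with 10% FBS, 2 mM L-glutamine and penicillin. Freshly diluted compounds added, solvent tested at matching concentrations; after 72 h growth measured by MTT. IC50 obtained by linear regression of concentrations bracketing 50% growth; mean of three separate experiments.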

Punta Toro virus = assay: Antiviral activity against Punta Toro virus in Vero cells assessed as reduction of virus plaque formation after 7 days; format: functional, organism-based; settings: 168 h
[3] = Cytotoxicity against HEL cells assessed as cell morphology after 7 days; format: cell-based; settings: human
How it was run: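 Uninfected confluent HEL cultures exposed to compounds; MCC recorded as lowest concentration producing a microscopically detectable alteration of normal cell morphology at day 7.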

Sindbis virus = assay: Antiviral activity against sindbis virus in Vero cells assessed as reduction of virus plaque formation after 7 days; format: functional, organism-based; settings: 168 h
MIA PaCa-2 = assay: Growth inhibition of MiaPaCa2 cells after 72 hrs by MTT assay; format: functional, cell-based; settings: Homo sapiens, MIA PaCa-2, 72 h; how it was run: as §1
[4] = Cytotoxicity against HEL cells assessed as cell growth after 7 days; format: cell-based; settings: human
[5] = Growth inhibition of human Molt4/C8 cells after 72 hrs by MTT assay; format: functional, cell-based; settings: MOLT-4, 72 h
HEp-2 = assay: Growth inhibition of Hep2 cells after 72 hrs by MTT assay; format: functional, cell-based; settings: Homo sapiens, HEp-2, 72 h; how it was run: as §1
SW-620 = assay: Growth inhibition of SW620 cells after 72 hrs by MTT assay; format: functional, cell-based; settings: Homo sapiens, SW-620, 72 h; how it was run: as §1
Human betaherpesvirus 5 [6] = assay: Antiviral activity against human cytomegalovirus AD169 in HEL cells assessed as reduction of plaque formation after 7 days; format: functional, organism-based; settings: Human betaherpesvirus 5, AD169, HEL, 168 h
How it was run: (§2)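 Confluent HEL fibroblasts infected with HCMV (Davis or AD-169) at 100 PFU per well; after 2 h adsorption, residual virus removed and medium with serial compound concentrations added (duplicate wells). Incubated 7 days; EC50 taken as concentration reducing plaque formation by 50%.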

Human respirovirus 3 = assay: Antiviral activity against parainfluenza 3 virus in Vero cells assessed as reduction of virus plaque formation after 7 days; format: functional, organism-based; settings: Human respirovirus 3, Vero, 168 h
MCF7 = assay: Growth inhibition of MCF7 cells after 72 hrs by MTT assay; format: functional, cell-based; settings: Homo sapiens, MCF7, 72 h; how it was run: as §1
Coxsackievirus B4 = assay: Antiviral activity against coxsackie B4 virus in HeLa cells assessed as reduction of virus plaque formation after 7 days; format: functional, organism-based; settings: Enterovirus B, 168 h
L1210 = assay: Growth inhibition of mouse L1210 cells after 72 hrs by MTT assay; format: functional, cell-based; settings: L1210, 72 h
CCRF-CEM = assay: Growth inhibition of human CEM cells after 72 hrs by MTT assay; format: functional, cell-based
Human alphaherpesvirus 3 [7] = assay: Antiviral activity against thymidine kinase expressing Varicella-Zoster virus OKA assessed as reduction of plaque formation; format: functional, organism-based; settings: Human alphaherpesvirus 3, OKA
Human betaherpesvirus 5 [8] = assay: Antiviral activity against human cytomegalovirus Davis in HEL cells assessed as reduction of plaque formation after 7days; format: functional, organism-based; settings: Human betaherpesvirus 5, Davis, 168 h; how it was run: as §2

| Structure (SMILES) | EC50 [1] | EC50 (Human alphaherpesvirus 3 [2]) | IC50 (HeLa) | EC50 (Punta Toro virus) | MCC at 168 h [3] | EC50 (Sindbis virus) | IC50 (MIA PaCa-2) | CC50 at 168 h [4] | IC50 [5] | IC50 (HEp-2) | IC50 (SW-620) | EC50 (Human betaherpesvirus 5 [6]) | EC50 (Human respirovirus 3) | IC50 (MCF7) | EC50 (Coxsackievirus B4) | IC50 (L1210) | IC50 (CCRF-CEM) | EC50 (Human alphaherpesvirus 3 [7]) | EC50 (Human betaherpesvirus 5 [8]) |
| --- | --- | --- | --- | --- | --- | --- | --- | --- | --- | --- | --- | --- | --- | --- | --- | --- | --- | --- | --- |
| CC(=O)OC(C)(Cc1cc(O)nc(O)n1)Cc1ccccc1F (stereo unspecified) | > 124 µM | > 100 µM | > 200 µM | > 124 µM | > 100 µM | > 124 µM | > 200 µM | > 100 µM | > 200 µM | > 200 µM | > 200 µM | > 100 µM | > 124 µM | > 200 µM | > 200 µM | > 200 µM | > 200 µM | > 100 µM | > 100 µM |
| Nc1ccn(C[C@@H](CO)OCP(=O)(O)O)c(=O)n1 [CIDOFOVIR] |  |  |  |  | ≥ 1270 µM |  |  | 51 µM |  |  |  | 0.41 µM |  |  |  |  |  |  | 0.41 µM |
| COc1nc(OC)c(Br)c(C(Br)Br)n1 | > 40 µM | 10.5 µM | 1 µM | > 40 µM | 100 µM | 40 µM | 2 µM | 1.7 µM | 8.5 µM | 2 µM | 0.4 µM | > 20 µM | 40 µM | 6 µM | > 40 µM | 8.8 µM | 7.1 µM | 8.8 µM | > 20 µM |
| COc1cc(CC(C)(CF)OC(C)=O)nc(OC)n1 (stereo unspecified) | > 29 µM | 7.4 µM | 11.7 µM | > 29 µM | 73.5 µM | > 29 µM | 39 µM | 50 µM | 47.8 µM | 17.7 µM | 30 µM | > 14.7 µM | > 29 µM | 18 µM | > 147 µM | 21.7 µM | 20.6 µM | 8.1 µM | > 14.7 µM |
| COc1nc(CC(C)(O)c2ccc(F)cc2)c(C)c(OC)n1 (stereo unspecified) | > 200 µM | 45 µM | 35 µM | > 200 µM | > 100 µM | > 200 µM | 65 µM | > 100 µM | 144 µM | 43 µM | ≥ 100 µM | 45 µM | > 200 µM | 38 µM | > 40 µM | 195 µM | 136 µM | 80 µM | 20 µM |
| COc1nc(C)c(Br)c(OC)n1 | > 200 µM | 88 µM | > 100 µM | > 200 µM | ≥ 100 µM | > 200 µM | > 100 µM | 18 µM | > 200 µM | > 100 µM | > 100 µM | > 100 µM | > 200 µM | > 100 µM | > 200 µM | > 200 µM | > 200 µM | > 100 µM | > 100 µM |
| COc1cc(CC(O)(c2ccc(F)cc2)c2ccc(F)cc2)nc(OC)n1 | > 40 µM | > 100 µM | > 100 µM | > 40 µM | > 100 µM | > 40 µM | > 100 µM | > 100 µM | > 500 µM | > 100 µM | > 100 µM | > 100 µM | > 40 µM | > 100 µM | > 40 µM | ≥ 500 µM | > 500 µM | > 100 µM | > 100 µM |
| COc1nc(CC(C)(O)C(F)(F)F)c(-c2ccccc2)c(OC)n1 (stereo unspecified) | > 40 µM | > 20 µM | 17 µM | > 40 µM | 4 µM | > 40 µM | 20 µM | 35 µM | 118 µM | 19 µM | 20 µM | > 0.8 µM | > 40 µM | > 17 µM | > 40 µM | 82 µM | 70 µM | > 20 µM | > 0.8 µM |
| NC(=O)c1ncn([C@@H]2O[C@H](CO)[C@@H](O)[C@H]2O)n1 [RIBAVIRIN] | 250 µM |  |  | 150 µM |  | 50 µM |  |  |  |  |  |  | 150 µM |  | 150 µM |  |  |  |  |
| CC(=O)OC(C)(CF)Cc1cc(O)nc(O)n1 (stereo unspecified) | > 200 µM | > 100 µM | > 200 µM | > 200 µM | > 100 µM | > 200 µM | > 200 µM | > 100 µM | > 200 µM | > 200 µM | > 200 µM | > 100 µM | > 200 µM | > 200 µM | > 200 µM | > 200 µM | > 200 µM | > 100 µM | > 100 µM |
